Source: PubChem (Broad Institute)
dFosB act-1: activators of delta FosB homodimer, primary screen, biochemical, fluorescence polarization, TAMRA-CDK5 oligo, single point; Protein FosB (Mus musculus), P13346; purified delta FosB; percent of positive-control signal above neutral wells; activation, % at 25 µM; 0.99% of 340,000 active;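 active = mean activation above about 17%, with every replicate also reaching it, limit read from the data, passing the limit was not always enough; inconclusive = only one of the two conditions met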
Target sequence (P13346 whole entry, looked up): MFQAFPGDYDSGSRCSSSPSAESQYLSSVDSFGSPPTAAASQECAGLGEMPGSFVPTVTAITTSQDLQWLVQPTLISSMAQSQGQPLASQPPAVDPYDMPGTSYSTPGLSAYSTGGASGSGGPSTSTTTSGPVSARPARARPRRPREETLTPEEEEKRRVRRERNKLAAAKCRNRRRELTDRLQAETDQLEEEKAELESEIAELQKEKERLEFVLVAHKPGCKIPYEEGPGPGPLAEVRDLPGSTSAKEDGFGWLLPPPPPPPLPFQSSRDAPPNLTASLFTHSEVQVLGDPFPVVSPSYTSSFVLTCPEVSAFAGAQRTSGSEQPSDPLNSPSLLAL
CAL PDZ FP-1: CAL PDZ peptide-binding inhibitors, primary screen, biochemical, fluorescence polarization, Cer-tagged CAL PDZ, HTS | Golgi-associated PDZ and coiled-coil motif-containing protein (Homo sapiens), Q9HD26 | purified CAL PDZ, TMR-peptide fluorescence polarization, 1 h | inhibition, % at 20 µM | 0.02% of 330,000 active;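 active = highest replicate inhibition of at least 40%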
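System: tagged CAL PDZ domain. Schedule: 1 h room-temperature incubation prior to read. Signal: fluorescence polarization (mP). Measure: percent inhibition from loss of millipolarization.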
S100A4 inh HTS: inhibitors of S100A4-myosin IIA peptide binding, primary screen, biochemical, fluorescence polarization, TAMRA-MyoIIA peptide; Protein S100-A4 (Homo sapiens), P26447; inhibition, % at 10.7 µM; 0.14% of 360,000 active; AID 652163, 2013;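 active = mean inhibition of at least 70% across replicates, with every replicate also reaching that level; inconclusive = mean inhibition reaches 70% but some replicates fall short; inactive = mean inhibition below 70%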
Target sequence (P26447 whole entry, looked up): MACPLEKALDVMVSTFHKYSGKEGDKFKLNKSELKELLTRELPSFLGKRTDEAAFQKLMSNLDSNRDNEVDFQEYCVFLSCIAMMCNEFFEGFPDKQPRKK
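Material: S100A4 monomer protein | Medium: HEPES pH 7.2 with CaCl2, KCl, NaCl, DTT, Triton | Reagent: Labelled myosin peptide probe, 5 nM | Doses: One dose per compound | Times: 5 min incubation before reading | Benchmarks: Neutral control DMSO, positive control TFP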
CAL PDZ FP-2: untagged CAL PDZ binding inhibitors, primary screen, biochemical, fluorescence polarization, HTS; 0.92% of 300,000 active; inhibition, % at 24.9 µM; purified CAL PDZ, TMR-peptide fluorescence polarization, 1 h;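 active = mean inhibition of at least 30% with at least half of replicates also reaching 30%; inconclusive = no clear call, values can overlap the other calls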
C2C12 statin: suppressors of statin myotoxicity in C2C12 myotubes, primary screen, cell-based, single point, plate reader | C2C12 myotubes + simvastatin, ATP luminescence, 48 h; scaled: DMSO 0, geranylgeraniol control 100 | rescue of ATP level, % at 7.49 µM | 0.78% of 330,000 active;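 active = mean ATP rescue above about 67%, or every replicate alone reaching that limit, limit read from the data, passing the limit was not always enough; inconclusive = no clear call, values can overlap the other calls; inactive = mean under the limit and some replicate under it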;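 also: myotubes were challenged with 10 µM simvastatin during compound exposure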
CDK5 p35 inh: inhibitors of human CDK5/p35 kinase, primary screen, biochemical, single concentration; 0.01% of 330,000 active; Cyclin-dependent kinase 5 (Homo sapiens) + Cyclin-dependent kinase 5 activator 1 (Homo …; inhibition, % at 10 µM; AID 488839, 2010; Recombinant CDK5/p35, ADP-Glo luminescence, 60 min;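 active = highest replicate inhibition of at least 50% and at least 75% of replicates reaching 50%; inconclusive = only one of the two criteria met; inactive = both criteria failed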
dFosB act-2: activators of mouse delta FosB DNA binding, confirmation, biochemical, fluorescence polarization, TAMRA-CDK5 oligo, cherry-picked samples | AID 588690, 2011 | purified delta FosB; normalised: neutral wells 0, positive control 100 | activation, % at 24.9 µM | 2,400 tested, under 10 active | shares compounds with dFosB act-1;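 active = highest replicate activation at or above 34% and every replicate reaching that threshold; inconclusive = meets only one of the two criteria; inactive = meets neither criterion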;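 also: higher polarization means more probe DNA bound by delta FosB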
Hits are given with their value. Only some compounds are listed: those with a hit (about 2% of all), similar ones and a draw of the others.

How did CN(Cc1cccs1)C(=O)CCc1ccc(S(=O)(=O)N2CCOCC2)cc1 do in these assays?
dFosB act-1: inactive; CAL PDZ FP-1: inactive; CAL PDZ FP-2: inactive; C2C12 statin: inactive; CDK5 p35 inh: inactive

What do the screens show for `O=C(NCc1ccc(F)cc1)C(c1ccco1)N(C(=O)c1csnn1)c1ccccc1` (stereo not given)?
dFosB act-1: inactive; CAL PDZ FP-1: inactive; S100A4 inh HTS: inactive; CAL PDZ FP-2: inactive; C2C12 statin: inactive; CDK5 p35 inh: inactive

How did CCOC(=O)N1CCN(C(=S)NC(=O)c2c(-c3c(Cl)cccc3Cl)noc2C)CC1 do in these assays?
dFosB act-1: inactive; CAL PDZ FP-1: inactive; S100A4 inh HTS: inactive; CAL PDZ FP-2: inactive; CDK5 p35 inh: inactive

Results for NC(=O)c1nsc(C(=O)N(c2ccccc2)C(C(=O)NCc2ccc(F)cc2)c2ccc(O)cc2)c1N (stereo not given) ?
dFosB act-1: 44.1; CAL PDZ FP-1: inactive; S100A4 inh HTS: inactive; CAL PDZ FP-2: inactive; C2C12 statin: inactive; CDK5 p35 inh: inactive; dFosB act-2: inactive

How did CCc1ccc(NC(=O)CSc2nc3n[nH]c(C)c3c(=N)n2-c2cccc(OC)c2)cc1 do in these assays?
dFosB act-1: 41.8; CAL PDZ FP-1: inactive; C2C12 statin: inactive; CDK5 p35 inh: inactive; dFosB act-2: inactive

Results for CS(=O)(=O)c1ccc2nc(NC(=O)Nc3ccccc3F)sc2c1 ?
dFosB act-1: 19.9; CAL PDZ FP-1: inactive; S100A4 inh HTS: inactive; CAL PDZ FP-2: inactive; C2C12 statin: inactive; CDK5 p35 inh: inactive; dFosB act-2: inactive

What do the screens show for `Cc1cc(C)c(C)c(S(=O)(=O)N2CCN(c3ncnc4ccccc34)CC2)c1C`?
dFosB act-1: inactive; CAL PDZ FP-1: inactive; S100A4 inh HTS: inactive; CAL PDZ FP-2: inactive; C2C12 statin: inactive; CDK5 p35 inh: inactive

What do the screens show for `Cc1c(N=C2N=C(NC(=O)Nc3ccc(Cl)cc3)c3ccccc32)c(=O)n(-c2ccccc2)n1C`?
dFosB act-1: 38.0; CAL PDZ FP-1: inactive; S100A4 inh HTS: inactive; CDK5 p35 inh: inactive; dFosB act-2: inactive

How did Cn1c(CN2CCCC2)nc2cc(NC(=O)COc3ccc(Cl)cc3)ccc21 do in these assays?
dFosB act-1: inactive; CAL PDZ FP-1: inactive; S100A4 inh HTS: inactive; CAL PDZ FP-2: inactive; C2C12 statin: inactive; CDK5 p35 inh: inactive

Results for Cc1cccc(OCc2nnc(NC(=O)c3cccs3)s2)c1 ?
dFosB act-1: inactive; CAL PDZ FP-1: inactive; CAL PDZ FP-2: inactive; C2C12 statin: inactive; CDK5 p35 inh: inactive

What do the screens show for `CCOc1ccc2nc(N(CCN(C)C)C(=O)c3cc4ccccc4cc3OC)sc2c1`?
dFosB act-1: 48.3; CAL PDZ FP-1: inactive; CAL PDZ FP-2: inactive; C2C12 statin: inactive; dFosB act-2: inactive

How did Cc1cccc(NC(=O)NNC(=O)c2cc(-c3ccccc3Cl)nc3ccccc23)c1 do in these assays?
dFosB act-1: 20.5; CAL PDZ FP-1: inactive; C2C12 statin: inactive; CDK5 p35 inh: inactive; dFosB act-2: inactive

Results for CCCCNC(=O)C1CCC(CNS(=O)(=O)c2ccc(C)cc2)CC1 (stereo not given) ?
dFosB act-1: inactive; CAL PDZ FP-1: inactive; S100A4 inh HTS: inactive; CDK5 p35 inh: inactive

What do the screens show for `CCOc1cc(S(=O)(=O)N(CC)CC)ccc1Cl`?
dFosB act-1: inactive; CAL PDZ FP-1: inactive; S100A4 inh HTS: inactive; CAL PDZ FP-2: inactive; CDK5 p35 inh: inactive

What do the screens show for `O=C(O)c1ccc2c(c1)ncn2C1CCCCC1`?
dFosB act-1: inactive; CAL PDZ FP-1: inactive; CAL PDZ FP-2: inactive; C2C12 statin: inactive; CDK5 p35 inh: inactive

What do the screens show for `Cc1ccc(NC(=O)Nc2nc3ccccc3s2)cc1NC(=O)Nc1nc2ccccc2s1`?
dFosB act-1: 31.8; CAL PDZ FP-1: inactive; S100A4 inh HTS: inactive; CAL PDZ FP-2: inactive; C2C12 statin: inactive; CDK5 p35 inh: inactive; dFosB act-2: inactive

Results for CCc1ccc(NC(=O)CCCNC(=O)Cn2cnc3sc(C)c(C)c3c2=O)cc1 ?
dFosB act-1: 32; CAL PDZ FP-1: inactive; S100A4 inh HTS: inactive; C2C12 statin: inactive; CDK5 p35 inh: inactive; dFosB act-2: inactive

How did Cc1cccc(-n2nnnc2SCC(=O)N(CC(C)C)c2c(N)n(CC(C)C)c(=O)[nH]c2=O)c1 do in these assays?
dFosB act-1: 31.6; CAL PDZ FP-1: inactive; S100A4 inh HTS: inactive; CAL PDZ FP-2: inactive; C2C12 statin: inactive; CDK5 p35 inh: inactive; dFosB act-2: inactive

Results for O=C(NCc1ccc(F)cc1)NC(=O)c1ccc(Cl)cc1 ?
dFosB act-1: 31.9; CAL PDZ FP-1: inactive; S100A4 inh HTS: inactive; CAL PDZ FP-2: inactive; C2C12 statin: inactive; CDK5 p35 inh: inactive; dFosB act-2: inactive

How did Cc1c(Cl)cccc1NC(=O)NCc1ccc(F)cc1 do in these assays?
dFosB act-1: 27.8; CAL PDZ FP-1: inactive; S100A4 inh HTS: inactive; CAL PDZ FP-2: inactive; CDK5 p35 inh: inactive; dFosB act-2: inactive

How did CC(C)(C)NC(=S)NCc1ccc2c(c1)OCO2 do in these assays?
dFosB act-1: inactive; CAL PDZ FP-1: inactive; S100A4 inh HTS: inactive; CAL PDZ FP-2: inactive; CDK5 p35 inh: inactive

How did CCCNC(=O)N1C[C@H](O)COC[C@H]2O[C@@H](CC(=O)N3CCC(Cc4ccccc4)CC3)CC[C@@H]21 do in these assays?
S100A4 inh HTS: inactive; C2C12 statin: inactive

What do the screens show for `O=C(CCN1CCN(C(c2ccccc2)c2ccccc2)CC1)N/N=C/c1ccc(O)cc1`?
dFosB act-1: inactive; CAL PDZ FP-1: inactive; CAL PDZ FP-2: inactive; CDK5 p35 inh: inactive

What do the screens show for `CCC(=O)NC(=S)Nc1cccc(NC(=O)c2ccco2)c1`?
dFosB act-1: inactive; CAL PDZ FP-1: inactive; S100A4 inh HTS: inactive; CAL PDZ FP-2: inactive; CDK5 p35 inh: inactive

What do the screens show for `COc1ccccc1NC(=O)Nc1nc2ccc(S(N)(=O)=O)cc2s1`?
dFosB act-1: 49.2; CAL PDZ FP-1: inactive; S100A4 inh HTS: inactive; CAL PDZ FP-2: inactive; C2C12 statin: inactive; CDK5 p35 inh: inactive; dFosB act-2: inactive

Results for O=c1nc(Nc2ccc(OCc3ccccc3)cc2)sc2ncccc12 ?
dFosB act-1: 19.5; CAL PDZ FP-1: inactive; S100A4 inh HTS: inactive; CAL PDZ FP-2: inactive; C2C12 statin: inactive; CDK5 p35 inh: inactive; dFosB act-2: inactive
